# From ChEMBL document CHEMBL1828626, “Thiazolyl N-benzyl-substituted acetamide derivatives: synthesis, Src kinase inhibitory and anticancer activities” (2011)
# The source made the active and inactive calls. The rule behind the calls is not given here.
# Columns and labels:
# NIH3T3 = experiment: Inhibition of constitutively active human c-SRC527F mutant-induced growth inhibition in mouse NIH3T3 cells after 3 days by MTT assay; assay type: cell-based
# Summary of the method: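 NIH3T3 cells carrying constitutively active human c-Src527F were seeded at 4500 cells/well in DMEM/10% FBS and left overnight. They were then exposed for 3 days at 37 °C to a 5-point 2-fold dilution series (n = 3). Growth % = (T−T0)/(C−T0) × 100; GI50 taken from curves.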
# SYF = experiment: Inhibition of constitutively active human c-Src527F mutant-induced growth inhibition in src, yes and fyn-deficient mouse SYF cells after 2 days by MTT assay; assay type: cell-based
# Summary of the method: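 SYF cells (Src/Yes/Fyn knockout) re-expressing c-Src527F were plated at 3500 cells/well in DMEM/10% FBS overnight. Compound was added as a 5-point 2-fold serial dilution in triplicate for 2 days at 37 °C, 5% CO2. GI50 comes from growth % = (T−T0)/(C−T0) × 100, with T0 from day-zero wells.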
# HT-29 = experiment: Antiproliferative activity against c-Src overexpressing human HT-29 cells at 50 uM after 24 to 72 hrs relative to control; assay type: functional
# Summary of the method: (§1)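 Cells cultured in EMEM (HT-29, BT-20) or RPMI (CCRF-CEM) with 10% FBS at 37 °C, 5% CO2. Seeded at 5000 cells/well and treated 72 h after seeding with 50 μM compound, in triplicate, for 24-72 h. CellTiter 96 AQueous One reagent added for 1 h; formazan A490. Survival is (treated − medium blank)/(untreated control − blank) × 100%.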
# CCRF-CEM [1] = experiment: Antiproliferative activity against human CCRF-CEM cells at 50 uM after 72 hrs relative to control; assay type: functional; summary of the method: as §1
# BT-20 [2] = experiment: Antiproliferative activity against human BT20 cells at 50 uM after 72 hrs relative to control; assay type: functional; summary of the method: as §1
# BT-20 [3] = experiment: Antiproliferative activity against human BT20 cells at 10 uM after 72 hrs relative to control; assay type: functional, cell-based
# Summary of the method: (§2)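 BT-20 in EMEM or CCRF-CEM in RPMI, with 10% FBS, at 37 °C, 5% CO2. Seeded at 5000 cells/well and exposed 72 h after seeding to 10 μM agent, in triplicate. Readout is CellTiter 96 AQueous One, 1 h, A490. Growth is given as percent of untreated control after medium-blank subtraction.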
# CCRF-CEM [4] = experiment: Antiproliferative activity against human CCRF-CEM cells at 10 uM after 72 hrs relative to control; assay type: functional, cell-based; summary of the method: as §2
Compound,GI50 (NIH3T3) [µM],GI50 (SYF) [µM],Activity (HT-29) [%],Activity (CCRF-CEM [1]) [%],Activity (BT-20 [2]) [%],Activity (BT-20 [3]),Activity (CCRF-CEM [4])
O=C(Cc1csc(-c2ccc(OCCN3CCOCC3)cc2)n1)NCc1ccc(F)cc1,1.49,2.51,54,71,–,–,–
O=C(Cc1csc(-c2ccc(OCCN3CCOCC3)cc2)n1)NCc1ccccc1Cl,7.93,13,–,30,30,–,–
O=C(Cc1csc(-c2ccc(OCCN3CCOCC3)cc2)n1)NCc1ccc(Cl)c(Cl)c1,12.3,12.5,54,69,–,–,–
COc1cccc2c1C(=O)c1c(O)c3c(c(O)c1C2=O)C[C@@](O)(C(=O)CO)C[C@@H]3O[C@H]1C[C@H](N)[C@H](O)[C@H](C)O1,–,–,–,–,–,Active,Active
O=C(Cc1csc(-c2ccc(OCCN3CCOCC3)cc2)n1)NCc1ccccc1,1.34,2.3,–,30,30,–,–
O=C(Cc1ccc(-c2ccc(OCCN3CCOCC3)cc2)cn1)NCc1ccccc1,0.023,0.039,–,–,–,–,–
Cc1ccc(CNC(=O)Cc2csc(-c3ccc(OCCN4CCOCC4)cc3)n2)cc1,4.76,7.23,54,61,–,–,–
